According to ChEMBL document CHEMBL4689842, “EUbOPEN Chemogenomics Library wave 1” (2021):

System: HEK-293T
Experiment: Multiplex assay against HEK293T;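 on Population Tubulin-Different-Phenotype (%): share of the cells with healthy nuclei that show this phenotype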
Format: toxicity, cell-based
Conditions: human
Procedure, shortened: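 Values for tubulin, mitochondrial-mass and membrane-permeability phenotypes are per cents of cells with healthy nuclei. These cells were identified by CellPathfinder machine-learning gating of live cells that had been stained at seeding with Hoechst33342, BioTracker Green Microtubule Cytoskeleton Dye, MitoTracker Red and Annexin V Alexa Fluor 680 and imaged on a CQ1 microscope at 37°C and 5% CO2 after compound addition. The gating first set Hoechst high-intensity objects apart from normal cells, then split normal cells into healthy, pyknosed or fragmented nuclei, and pyknosed cells into mitotic or apoptotic.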

[1] = 12 h, 1 µM, compound concentration 1 uM, replicate 1
[2] = 12 h, 1 µM, compound concentration 1 uM, replicate 2
[3] = 12 h, 10 µM, compound concentration 10 uM, replicate 1
[4] = 12 h, 10 µM, compound concentration 10 uM, replicate 2
[5] = 24 h, 1 µM, compound concentration 1 uM, replicate 1
[6] = 24 h, 1 µM, compound concentration 1 uM, replicate 2
[7] = 24 h, 10 µM, compound concentration 10 uM, replicate 1
[8] = 24 h, 10 µM, compound concentration 10 uM, replicate 2
[9] = 48 h, 1 µM, compound concentration 1 uM, replicate 1
[10] = 48 h, 1 µM, compound concentration 1 uM, replicate 2
[11] = 48 h, 10 µM, compound concentration 10 uM, replicate 1
[12] = 48 h, 10 µM, compound concentration 10 uM, replicate 2

CCn1c(=O)c(-c2ccc(-c3cncs3)cc2Cl)cc2cnc(Nc3ccc(N4CCN(C)CC4)cc3)nc21
Population Apoptotic (%) [1]: 34% | Population Fragmented Nuclei (%) [1]: 7% | Population Healthy Nuclei (%) [1]: 46% | Population Hoechst High Intensity Objects (%) [1]: 14% | Population Membrane Permeable-Phenotype (%) [1]: 2% | Population Mitochondria Different-Phenotype (%) [1]: 79% | Population Mitotic Cells (%) [1]: 65% | Population Normal (%) [1]: 85% | Population Pyknosed Nuclei (%) [1]: 46% | Population Tubulin-Different-Phenotype (%) [1]: 55% | Total Cell Count [1]: 232 | Population Apoptotic (%) [2]: 10% | Population Fragmented Nuclei (%) [2]: 5% | Population Healthy Nuclei (%) [2]: 48% | Population Hoechst High Intensity Objects (%) [2]: 2% | Population Membrane Permeable-Phenotype (%) [2]: 9% | Population Mitochondria Different-Phenotype (%) [2]: 13% | Population Mitotic Cells (%) [2]: 89% | Population Normal (%) [2]: 97% | Population Pyknosed Nuclei (%) [2]: 45% | Population Tubulin-Different-Phenotype (%) [2]: 18% | Total Cell Count [2]: 288 | Population Apoptotic (%) [3]: 52% | Population Fragmented Nuclei (%) [3]: 47% | Population Healthy Nuclei (%) [3]: 21% | Population Hoechst High Intensity Objects (%) [3]: 62% | Population Membrane Permeable-Phenotype (%) [3]: 5% | Population Mitochondria Different-Phenotype (%) [3]: 93% | Population Mitotic Cells (%) [3]: 47% | Population Normal (%) [3]: 37% | Population Pyknosed Nuclei (%) [3]: 30% | Population Tubulin-Different-Phenotype (%) [3]: 93% | Total Cell Count [3]: 1090 | Population Apoptotic (%) [4]: 15% | Population Fragmented Nuclei (%) [4]: 7% | Population Healthy Nuclei (%) [4]: 55% | Population Hoechst High Intensity Objects (%) [4]: 4% | Population Membrane Permeable-Phenotype (%) [4]: 20% | Population Mitochondria Different-Phenotype (%) [4]: 16% | Population Mitotic Cells (%) [4]: 84% | Population Normal (%) [4]: 95% | Population Pyknosed Nuclei (%) [4]: 37% | Population Tubulin-Different-Phenotype (%) [4]: 38% | Total Cell Count [4]: 174 | Population Apoptotic (%) [5]: 57% | Population Fragmented Nuclei (%) [5]: 11% | Population Healthy Nuclei (%) [5]: 42% | Population Hoechst High Intensity Objects (%) [5]: 14% | Population Membrane Permeable-Phenotype (%) [5]: 2% | Population Mitochondria Different-Phenotype (%) [5]: 55% | Population Mitotic Cells (%) [5]: 42% | Population Normal (%) [5]: 85% | Population Pyknosed Nuclei (%) [5]: 45% | Population Tubulin-Different-Phenotype (%) [5]: 45% | Total Cell Count [5]: 233 | Population Apoptotic (%) [6]: 12% | Population Fragmented Nuclei (%) [6]: 4% | Population Healthy Nuclei (%) [6]: 65% | Population Hoechst High Intensity Objects (%) [6]: 1% | Population Membrane Permeable-Phenotype (%) [6]: 8% | Population Mitochondria Different-Phenotype (%) [6]: 15% | Population Mitotic Cells (%) [6]: 87% | Population Normal (%) [6]: 98% | Population Pyknosed Nuclei (%) [6]: 29% | Population Tubulin-Different-Phenotype (%) [6]: 31% | Total Cell Count [6]: 358 | Population Apoptotic (%) [7]: 59% | Population Fragmented Nuclei (%) [7]: 59% | Population Healthy Nuclei (%) [7]: 8% | Population Hoechst High Intensity Objects (%) [7]: 71% | Population Membrane Permeable-Phenotype (%) [7]: 0% | Population Mitochondria Different-Phenotype (%) [7]: 92% | Population Mitotic Cells (%) [7]: 40% | Population Normal (%) [7]: 28% | Population Pyknosed Nuclei (%) [7]: 31% | Population Tubulin-Different-Phenotype (%) [7]: 97% | Total Cell Count [7]: 1552 | Population Apoptotic (%) [8]: 30% | Population Fragmented Nuclei (%) [8]: 11% | Population Healthy Nuclei (%) [8]: 57% | Population Hoechst High Intensity Objects (%) [8]: 4% | Population Membrane Permeable-Phenotype (%) [8]: 15% | Population Mitochondria Different-Phenotype (%) [8]: 39% | Population Mitotic Cells (%) [8]: 69% | Population Normal (%) [8]: 95% | Population Tubulin-Different-Phenotype (%) [8]: 64% | Total Cell Count [8]: 177 | Population Apoptotic (%) [9]: 50% | Population Fragmented Nuclei (%) [9]: 14% | Population Healthy Nuclei (%) [9]: 57% | Population Hoechst High Intensity Objects (%) [9]: 13% | Population Membrane Permeable-Phenotype (%) [9]: 3% | Population Mitochondria Different-Phenotype (%) [9]: 33% | Population Mitotic Cells (%) [9]: 49% | Population Normal (%) [9]: 86% | Population Pyknosed Nuclei (%) [9]: 28% | Population Tubulin-Different-Phenotype (%) [9]: 36% | Total Cell Count [9]: 308 | Population Apoptotic (%) [10]: 11% | Population Fragmented Nuclei (%) [10]: 6% | Population Healthy Nuclei (%) [10]: 80% | Population Hoechst High Intensity Objects (%) [10]: 3% | Population Membrane Permeable-Phenotype (%) [10]: 7% | Population Mitochondria Different-Phenotype (%) [10]: 4% | Population Mitotic Cells (%) [10]: 88% | Population Normal (%) [10]: 96% | Population Pyknosed Nuclei (%) [10]: 13% | Population Tubulin-Different-Phenotype (%) [10]: 29% | Total Cell Count [10]: 591 | Population Apoptotic (%) [11]: 64% | Population Fragmented Nuclei (%) [11]: 72% | Population Healthy Nuclei (%) [11]: 6% | Population Hoechst High Intensity Objects (%) [11]: 74% | Population Membrane Permeable-Phenotype (%) [11]: 0% | Population Mitochondria Different-Phenotype (%) [11]: 84% | Population Mitotic Cells (%) [11]: 35% | Population Normal (%) [11]: 25% | Population Pyknosed Nuclei (%) [11]: 20% | Population Tubulin-Different-Phenotype (%) [11]: 75% | Total Cell Count [11]: 1798 | Population Apoptotic (%) [12]: 36% | Population Fragmented Nuclei (%) [12]: 8% | Population Healthy Nuclei (%) [12]: 70% | Population Hoechst High Intensity Objects (%) [12]: 4% | Population Membrane Permeable-Phenotype (%) [12]: 9% | Population Mitochondria Different-Phenotype (%) [12]: 25% | Population Mitotic Cells (%) [12]: 63% | Population Normal (%) [12]: 95% | Population Tubulin-Different-Phenotype (%) [12]: 63% | Total Cell Count [12]: 238
